This passage reports IC50 and inhibition results from PubChem BioAssay AID602309 (Southern Research Specialized Biocontainment Screening …, 2012).

The source made the active and inactive calls.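 How the source made its calls: active means inhibition of 30% or more at any tested concentration; inactive means the rest.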

In the first assay the target is M17 leucyl aminopeptidase (Plasmodium falciparum 3D7). The experiment in a line: PfM17LAP leucine aminopeptidase inhibitors, dose response, biochemical, QFRET, set 3 (AID 602309). To be noted: purified rPfM17LAP, H-Leu-NHMec fluorogenic cleavage. The essentials:
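Measured by: fluorescence at 370/460 nm; material: purified recombinant Plasmodium falciparum M17 leucine aminopeptidase (rPFM17LAP); amount: rPFM17LAP enzyme at 5 µg/mL final; benchmarks: full reaction wells versus no-enzyme background wells; doses: 10-point twofold dilution series, 100 down to 0.2 µM; timing: enzyme reaction 90 min at room temperature; also added: H-Leu-NHMec substrate, 0.1 mM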
Turning to `CCC(C)Oc1ccc(CC(=O)NO)cc1` (stereo not drawn), the IC50 is 2270 nM.

Take `O=C(NO)c1ccc2ccccc2c1`: the IC50 is 46300 nM.

Take `CCCOc1ccc(CC(=O)NO)cc1`: the IC50 is 1390 nM.

Regarding `CCCCOc1ccc(C(C)C(=O)NO)cc1` (stereo not drawn), the half-inhibitory concentration (IC50) is 2160 nM.

For the compound `CCCCOc1cccc(CC(=O)NO)c1`, the half-inhibitory concentration (IC50) was 2260 nM.

The same assay, now with this note: purified rPfM17LAP, H-Leu-NHMec fluorogenic cleavage; at 100 µM (top of the series).
For `CCCCOc1ccc(C(C)(C)C(=O)O)cc1`, the inhibition result was “inactive”.

For the compound `CCCCOc1ccc(C(C)(C)C(=O)NO)cc1`, the inhibition result is “inactive”.

Turning to `CCCCOc1ccc(CN(O)C(C)=O)cc1`, the inhibition result was “inactive”.

In the case of `CCCCOc1cccc(CC(=O)OC)c1`, the inhibition entry is “inactive”.

Regarding `CCCOc1ccc(CC(=O)O)cc1`, the inhibition result is “inactive”.

As for `CN(C)CCOc1ccc(CC(=O)O)cc1`, the inhibition entry is “inactive”.

Turning to `CCCCOc1ccc(C(C)C(=O)OC)cc1` (stereo not drawn), the inhibition result is “inactive”.

Consider `CCCCOc1ccc(CN(O)C(=O)c2ccccc2)cc1`, for which the inhibition result was “inactive”.
